Structures are written as SMILES. Where two headings read alike, the source gives them in different places.

In experiment [1] the target is T1, WT-IDE (Homo sapiens, UniProt P14735).
T1 sequence (P14735 1-1019): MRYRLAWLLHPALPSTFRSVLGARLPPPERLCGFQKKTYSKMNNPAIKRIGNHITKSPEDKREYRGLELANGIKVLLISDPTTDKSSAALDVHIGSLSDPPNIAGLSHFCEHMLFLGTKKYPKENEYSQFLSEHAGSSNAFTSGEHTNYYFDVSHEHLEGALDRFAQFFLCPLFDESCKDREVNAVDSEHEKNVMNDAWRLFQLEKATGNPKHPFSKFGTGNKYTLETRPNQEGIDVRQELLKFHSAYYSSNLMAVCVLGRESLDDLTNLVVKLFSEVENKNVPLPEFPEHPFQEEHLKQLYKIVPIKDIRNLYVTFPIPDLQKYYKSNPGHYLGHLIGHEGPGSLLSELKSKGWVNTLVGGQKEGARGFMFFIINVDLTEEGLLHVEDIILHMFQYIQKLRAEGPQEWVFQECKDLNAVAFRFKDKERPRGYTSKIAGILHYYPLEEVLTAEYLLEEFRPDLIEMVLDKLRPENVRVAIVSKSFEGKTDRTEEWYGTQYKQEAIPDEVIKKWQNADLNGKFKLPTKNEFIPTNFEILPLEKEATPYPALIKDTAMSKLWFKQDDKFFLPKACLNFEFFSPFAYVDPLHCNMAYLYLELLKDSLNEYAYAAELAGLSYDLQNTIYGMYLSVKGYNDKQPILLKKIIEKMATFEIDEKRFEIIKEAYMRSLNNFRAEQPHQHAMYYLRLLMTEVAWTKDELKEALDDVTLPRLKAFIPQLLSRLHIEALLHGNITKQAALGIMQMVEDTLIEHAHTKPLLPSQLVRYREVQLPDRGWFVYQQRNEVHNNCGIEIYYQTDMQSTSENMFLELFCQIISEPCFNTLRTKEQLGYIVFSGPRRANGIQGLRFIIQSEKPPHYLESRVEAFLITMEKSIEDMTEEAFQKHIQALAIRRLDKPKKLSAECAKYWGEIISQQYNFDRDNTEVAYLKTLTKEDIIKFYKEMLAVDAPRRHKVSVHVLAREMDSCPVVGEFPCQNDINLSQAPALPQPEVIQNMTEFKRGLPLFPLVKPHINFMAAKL
Kind of experiment: test for irreversible inhibition by 100-fold dilution. The class given is biochemical. As to conditions: 100 nM IDE with high inhibitor concentration 30 min, then 100-fold dilution. The gist of the method: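 Recombinant WT-IDE activity was measured with FRET1 substrate in DTT-free solutions under three conditions. (1) 1 nM enzyme with "high" inhibitor concentrations. (2) 1 nM enzyme with 100-fold lower concentrations. (3) 100 nM enzyme preincubated 30 min with "high" concentrations, then diluted 100-fold to 1 nM enzyme and "low" inhibitor before assay. Reversible and irreversible reference inhibitors were run alongside.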

The target in experiment [2] is T2, extracellular IDE (Homo sapiens, UniProt P14735).
T2 sequence (P14735 1-1019): T1 sequence (P14735 1-1019)
Kind of experiment: cell-based IDE activity assay. As to conditions: for activity by hit cutoff criteria: Table 1 screening assays. The gist of the method: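 Extracellular IDE secreted by HEK-293 cells, harvested mechanically rather than by trypsin, served as the endogenous enzyme source. Activity was read by fluorescence polarization with fluoresceinated, biotinylated Aß peptide (FAßB) in DTT-free solutions. The primary screen used a nominal compound concentration of 6 μM. Confirmed hits were retested in dose-response format to give apparent IC50.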

Experiment [3] concerns IDE mutant sC819. Kind of experiment: inhibition of single-cysteine IDE mutant sC819. It is filed as biochemical, human. As to conditions: Figure 3B.
For experiment [4], the target named is T3, intracellular pools of IDE (Homo sapiens, UniProt P14735).
T3 sequence (P14735 1-1019): T1 sequence (P14735 1-1019)
Kind of experiment: intracellular IDE activity after incubation of intact HEK cells. It is filed as cell-based. As to conditions: 10 μM, 36 h. The gist of the method:
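Confluent HEK monolayers were exposed 36 h to 10 μM compound or DMSO vehicle, and conditioned medium was collected. Cells were washed 3× in PBS and held 30 min in hypotonic 50 mM Tris-HCl at 4 °C. They were scraped, extruded 3× through a 30G needle and spun 10,000 × g, 10 min, 4 °C. Supernatant activity was assayed by FAßB degradation without or with 1 mM DTT.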

Experiment [5] concerns the target T4, cysteine-free form of IDE (CF-IDE) (Homo sapiens, UniProt P14735, C819S, form not given).
T4 sequence (P14735 42-1019 C819S): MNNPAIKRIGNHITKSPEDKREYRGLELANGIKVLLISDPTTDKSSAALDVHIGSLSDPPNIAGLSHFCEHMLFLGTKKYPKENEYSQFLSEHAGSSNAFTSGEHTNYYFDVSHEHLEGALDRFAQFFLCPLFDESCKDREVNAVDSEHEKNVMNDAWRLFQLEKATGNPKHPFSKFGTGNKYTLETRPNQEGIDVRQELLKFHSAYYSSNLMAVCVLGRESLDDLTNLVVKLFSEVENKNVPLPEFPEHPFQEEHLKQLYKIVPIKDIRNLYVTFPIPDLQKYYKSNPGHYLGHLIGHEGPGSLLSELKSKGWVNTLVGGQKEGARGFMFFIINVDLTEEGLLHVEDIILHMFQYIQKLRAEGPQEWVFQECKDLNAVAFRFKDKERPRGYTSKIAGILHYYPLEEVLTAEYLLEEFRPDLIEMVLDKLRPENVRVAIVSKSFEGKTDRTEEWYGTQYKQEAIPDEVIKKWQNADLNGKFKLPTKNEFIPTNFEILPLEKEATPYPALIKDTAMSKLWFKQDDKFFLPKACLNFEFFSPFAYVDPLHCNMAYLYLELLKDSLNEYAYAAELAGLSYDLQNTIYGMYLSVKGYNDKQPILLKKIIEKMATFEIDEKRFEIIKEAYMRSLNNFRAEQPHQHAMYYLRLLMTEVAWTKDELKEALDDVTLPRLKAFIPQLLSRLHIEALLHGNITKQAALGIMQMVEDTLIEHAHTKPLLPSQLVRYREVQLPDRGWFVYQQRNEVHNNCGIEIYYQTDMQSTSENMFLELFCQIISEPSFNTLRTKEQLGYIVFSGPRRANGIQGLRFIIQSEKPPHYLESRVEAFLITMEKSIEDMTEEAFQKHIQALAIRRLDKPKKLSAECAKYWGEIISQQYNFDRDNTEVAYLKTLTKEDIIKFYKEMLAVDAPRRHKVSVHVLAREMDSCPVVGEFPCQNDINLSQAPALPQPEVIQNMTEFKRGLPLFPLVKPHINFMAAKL
Kind of experiment: IDE activity assay with FRET1 using cysteine-free IDE. It is filed as biochemical. Conditions: read-out: ki CF-IDE.

The target of experiment [6] is T5, recombinant wild-type IDE (WT-IDE) (Homo sapiens, UniProt P14735).
T5 sequence (P14735 1-1019): T1 sequence (P14735 1-1019)
Kind of experiment: cell-free IDE activity assay with fluorogenic peptide substrate FRET1. It is filed as biochemical.

Experiment [7] addresses T1, WT-IDE. Kind of experiment: kinetics of irreversible inhibition. It is filed as biochemical. Conditions: WT-IDE 2 nM, FRET1 5 μM; rate constant of irreversible step. The procedure, abridged:
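Recombinant WT-IDE (2 nM) and FRET1 substrate (5 μM) were monitored continuously at 3-s intervals, starting immediately after adding inhibitor at several concentrations. Curve fits gave observed rate constants, which were plotted against inhibitor concentration. A hyperbolic fit gave kinhib and KM. LE was taken as ΔG/heavy atoms using KM; SEI as pKM/tPSA/100 Å2.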

The target of experiment [8] is T1, WT-IDE. Kind of experiment: IDE activity in the presence of reducing agents / reversal by DTT. The class given is biochemical.
For experiment [9], the system named is IDE mutant sC812. Kind of experiment: inhibition of single-cysteine IDE mutant sC812. As to conditions: Figure 3B. The class given is biochemical, human.
Setting [10] is: read-out: IC50^app cell-based, Table 1, HEK-293 cells, extracellular IDE.
Where [11] appears, read: read-out: IC50^app cell-free, Table 1, WT-IDE, FRET1.

One may read the IC50 as the midpoint of a concentration-inhibition curve. Usually Ki stands for the dissociation constant of the complex between target and ligand, obtained from inhibition or displacement. As for `O=c1c2ccccc2sn1-c1cc(S(=O)(=O)N2CCOCC2)ccc1N1CCOCC1` [Compound 1], the “reversibility of inhibition in dilution experiments” value in [1] is listed as “irreversible”. Besides, the IC50 in [2] (setting [10]) is 1400 nM; in experiment [2] (read-out: IC50^app cell-based, Table 2) it was 1400 nM; in [6] (read-out: IC50^app against WT-IDE, cell-free), 233 nM; in experiment [6] (setting [11]) it was 230 nM. Moreover, the “inhibition of single-cysteine mutant sC819” value in experiment [3] was “strongly inhibited”. In addition, the “effect on intracellular pools of IDE after prolonged incubation of intact cells” value in [4] was “unaffected”. The Ki in experiment [5] was 8180 nM. Besides, the kinhib in experiment [7] worked out at 2.05 min⁻¹. Besides, the “reversibility of WT-IDE inhibition by treatment with dithiothreitol” value in experiment [8] (DTT treatment, Figure 2E) is given as “reversible”. Moreover, in experiment [8] (excess reducing agent, Supplementary Figure S1A), the “activity in the presence of excess DTT, ß-mercaptoethanol or reduced glutathione” value was “no activity was detected”. Moreover, in experiment [9], the “inhibition of single-cysteine mutant sC812” value is recorded as “no significant effect”.
Regarding `O=C(O)c1ccccc1NS(=O)(=O)c1cccc(-n2sc3ccccc3c2=O)c1` [Compound 2], the values for the IC50 in experiment [2] (setting [10]) and in experiment [6] (setting [11]) were 2100 nM and 540 nM, respectively.
Regarding `Cc1ccc(-n2sc3ccccc3c2=O)cc1S(=O)(=O)N1CCCCC1` [Compound 3], the figures for the IC50 in experiment [2] (setting [10]) and in [6] (setting [11]) were 4000 nM and 1030 nM, respectively.
Turning to `O=c1c2ccccc2sn1-c1cc(S(=O)(=O)N2CCOCC2)ccc1N1CCCC1` [Compound 4], the concentration for half-maximal inhibition (IC50) was 5600 nM in experiment [2] (setting [10]) and 1120 nM in experiment [6] (setting [11]).
Regarding `CN(C)S(=O)(=O)c1cccc(-n2sc3ccccc3c2=O)c1` [Compound 5], the “activity by hit cutoff criteria” value in experiment [2] is “inactive”. Further, in experiment [2] (setting [10]), the concentration for half-maximal inhibition (IC50) is > 10000 nM.
As for `O=c1c2ccccc2sn1-c1ccc(S(=O)(=O)N2CCCC2)cc1` [Compound 6], the “activity by hit cutoff criteria” value in [2] was “inactive”. The IC50 in experiment [2] (setting [10]) and in experiment [6] (setting [11]) was > 10000 nM in each case.
Regarding `O=c1c2cc(F)ccc2sn1-c1ccccc1` [Compound 7], the “activity by hit cutoff criteria” value in experiment [2] is listed as “active”. Further, the results for the IC50 in [2] (setting [10]) and in experiment [6] (setting [11]) were 3900 nM and 1800 nM, respectively.
On to `O=c1c2cc(C(F)(F)F)ccc2sn1-c1cc(S(=O)(=O)N2CCOCC2)ccc1N1CCOCC1` [Compound 9, 2-(2-morpholin-4-yl-5-morpholin-4-ylsulfonylphenyl)-5-(trifluoromethyl)-1,2-benzothiazol-3-one], for which the IC50 in [2] is 120 nM; in experiment [6], 71 nM. Further, in [5], the inhibition constant (Ki) is 7890 nM. The compound further displayed a kinhib in experiment [7] of 15.3 min⁻¹.
As for `CCN1C(=O)C=CC1=O` [NEM, N-ethylmaleimide, reference compound], in [1], the “reversibility of inhibition in dilution experiments” value is “irreversible”. Further, in [3], the “inhibition of single-cysteine mutant sC819” value is recorded as “completely inhibited”. The “inhibition of single-cysteine mutant sC812” value in [9] is “completely inhibited”.
